# Measurements from ChEMBL document CHEMBL2021842, “COMPARE analysis of the toxicity of an iminoquinone derivative of the imidazo[5,4-f]benzimidazoles with NAD(P)H:quinone oxidoreductase 1 (NQO1) activity and computational docking of quinones as NQO1 substrates” (Bioorg Med Chem, 2012).
# pIC50: −log10 of the molar value.
# Key:
# DU-145 = assay: Cytotoxicity against human DU145 cells assessed as reduction in mean cell viability after 72 hrs by MTT assay; assay type: functional, cell-based; settings: DU-145, 72 h
# How it was run: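 DU-145 prostate cells in RPMI-1640 with 10% heat-inactivated FBS, penicillin–streptomycin and 2 mM L-glutamine. Seeded at 2000 cells/well and left 24 h to adhere. Compound added in ethanol (1% final) for 72 h at 37 °C, 5% CO₂, with ethanol-only controls. Formazan dissolved in DMSO and read at 550 nm (690 nm reference). IC₅₀ derived by nonlinear regression of viability versus vehicle.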
# HeLa = assay: Cytotoxicity against human HeLa cells assessed as reduction in mean cell viability after 72 hrs by MTT assay; assay type: functional, cell-based
# How it was run: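 HeLa-CCL-2 cells in DMEM with 10% heat-inactivated FBS, 2 mM L-glutamine and nonessential amino acids. Plated at 1000 cells/well with 24 h adherence. Treated in ethanol (1% final) for 72 h at 37 °C under 5% CO₂, with ethanol controls. Absorbance of DMSO-dissolved formazan at 550 nm, 690 nm reference. IC₅₀ by nonlinear regression of percent viability.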
# [1] = Cytotoxicity against human GM00637 cells assessed as reduction in mean cell viability after 72 hrs by MTT assay; assay type: cell-based; settings: GM00637, 72 h
# How it was run: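 SV40-transformed normal skin fibroblasts (GM00637) in MEM Eagle–Earle BSS with 15% heat-inactivated FBS, 2 mM L-glutamine, 2× amino acids and vitamins. Seeded at 10,000 cells/well and left 24 h to adhere. Ethanol-delivered compound (1% final) for 72 h at 37 °C, 5% CO₂. MTT formazan in DMSO read at 550/690 nm. Viability relative to vehicle; IC₅₀ by nonlinear regression.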
structure (smiles),measurement,setting,value
CCCCn1cnc2c1C(=O)c1nc3n(c1C2=O)CCCC3,pIC50,DU-145,5.87
same,pIC50,HeLa,5.89
same,pIC50,[1],5.67
